We go through eleven compounds from ChEMBL document CHEMBL1144943, “New amide-bearing benzolactam-based protein kinase C modulators induce enhanced secretion of the amyloid precursor protein metabolite sAPPalpha” (J Med Chem, 2003).

Assay [1] is filed under the species Mus musculus. The assay is described as follows: Compound was evaluated for induction of hyperplasia after four applications at dose 1 (micro/application); 1-2. The format is functional.
Another assay relates to AG06848 cell line. The assay is described as follows: Ability to enhance […] secretion using human fibroblast AG06848 cell line at 1 uM concentration. It counts as functional. Also noted: unit not given here. In short, it runs like this: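 AD-patient fibroblasts (AG06848) grown to confluence (about 4–5 days), switched to serum-free DMEM for 2 h, then exposed to 1 μM compound for 3 h with DMSO (below 1%) as solvent control. sAPPα in conditioned medium measured by SDS-PAGE immunoblot with antibody 6E10, loading corrected for total cell protein. Densitometry expressed relative to DMSO-treated cells; 3–6 independent experiments.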

The target in assay [2] is Protein kinase C alpha type (Homo sapiens, UniProt P17252). The assay is described as follows: Displacement of PDBU from recombinant Protein kinase C alpha with phosphatidylserine.
The species entered for assay [3] is Mus musculus. The assay is described as follows: Compound was evaluated for induction of hyperplasia after single application at dose 10 (micro/application); 1-2. The format is functional.
The species entered for assay [4] is Mus musculus. The assay is described as follows: Compound was evaluated for induction of hyperplasia after four applications at dose 10 (micro/application); 1-3. It counts as functional.
The species entered for assay [5] is Mus musculus. The assay is described as follows: Compound was evaluated for induction of hyperplasia after single application at dose 1 (micro/application); 1-2. It counts as functional.
The species entered for assay [6] is Mus musculus. The assay can be described thus: Compound was evaluated for induction of hyperplasia after four applications at dose 3 (micro/application); 1-2. It counts as functional.
The species named for assay [7] is Mus musculus. The assay is described as follows: Compound was evaluated for induction of hyperplasia after single application at dose 3 (micro/application); 1-2. It counts as functional.
The species named for assay [8] is Mus musculus. The assay is described as follows: Compound was evaluated for induction of hyperplasia after four application at dose 30 (micro/application). The format is functional.
The species entered for assay [9] is Mus musculus. The assay is described as follows: Compound was evaluated for induction of hyperplasia after single application at dose 10 (micro/application). It counts as functional.
For assay [10], the species on record is Mus musculus. The assay is described as follows: Compound was evaluated for induction of hyperplasia after four application at dose 3 (micro/application). It counts as functional.
Assay [11] is filed under the species Mus musculus. The assay can be described thus: Compound was evaluated for induction of hyperplasia after four application at dose 10 (micro/application). It counts as functional.
Assay [12] is filed under the species Mus musculus. The assay is described as follows: Compound was evaluated for induction of hyperplasia after single application at dose 300 (micro/application). It counts as functional.
The species entered for assay [13] is Mus musculus. The assay can be described thus: Compound was evaluated for induction of hyperplasia after four application at dose 100 (micro/application). The format is functional.
Assay [14] is filed under the species Mus musculus. The assay can be described thus: Compound was evaluated for induction of hyperplasia after single application at dose 100 (micro/application). The format is functional.
The species entered for assay [15] is Mus musculus. The assay can be described thus: Compound was evaluated for induction of hyperplasia after single application at dose 3 (micro/application). It counts as functional.
Assay [16] is filed under the species Mus musculus. The assay can be described thus: Compound was evaluated for induction of hyperplasia after single application at dose 30 (micro/application). The format is functional.
The species named for assay [17] is Mus musculus. The assay can be described thus: Compound was evaluated for induction of hyperplasia after four application at dose 300 (micro/application). It counts as functional.

With `CC(C)[C@H]1C(=O)N[C@H](CO)Cc2cc(NC(=O)CCCCc3ccc(C(F)(F)F)cc3)ccc2N1C`, the Epidermal thickness in the assay listed under Mus musculus [1], in the assay filed under Mus musculus [3], in the assay listed under Mus musculus [4], in the assay filed under Mus musculus [5], in the assay filed under Mus musculus [6] and in the assay listed under Mus musculus [7] was 1 in each case. Also, in the assay on AG06848 cell line, the Activity is recorded as 30. In addition, the Ki (usually the dissociation constant of the complex between target and ligand, obtained from inhibition or displacement) in [2] is 12.5 nM.

Turning to `CC(C)[C@H]1C(=O)N[C@H](CO)Cc2cc(NC(=O)CCCCc3ccc(CCC(F)(F)C(F)(F)C(F)(F)C(F)(F)C(F)(F)C(F)(F)F)cc3)ccc2N1C`, the Activity with AG06848 cell line was 20. The inhibitory constant (Ki) in [2] amounted to 9.2 nM.

With `CC(C)[C@H]1C(=O)N[C@H](CO)Cc2cc(NC(=O)/C=C/C=C/c3ccc(/C=C/C(F)(F)C(F)(F)C(F)(F)C(F)(F)C(F)(F)C(F)(F)F)cc3)ccc2N1C`, the Activity in the assay on AG06848 cell line was found to be 10. The Ki in assay [2] came out at 11.2 nM.

For `CC(C)[C@H]1C(=O)N[C@H](CO)Cc2cc(NC(=O)/C=C/C=C/c3cc(C(F)(F)F)cc(C(F)(F)F)c3)ccc2N1C`, the Activity with AG06848 cell line worked out at 20. Moreover, the Ki in [2] was determined as 5.6 nM.

In the case of `CC(C)[C@H]1C(=O)N[C@H](CO)Cc2cc(NC(=O)/C=C/C=C/c3ccc(C(F)(F)F)cc3)ccc2N1C`, the Epidermal thickness amounted to 1 in the assay listed under Mus musculus [8]; 1 in the assay filed under Mus musculus [9]; 1 in the assay filed under Mus musculus [10]; 1 in the assay filed under Mus musculus [11]; 2 in the assay listed under Mus musculus [12]; 2 in the assay filed under Mus musculus [13]. Moreover, the Epidermal thickness was determined as 1 in the assay listed under Mus musculus [14], 1 in the assay filed under Mus musculus [15], 1 in the assay filed under Mus musculus [16] and 3 in the assay listed under Mus musculus [17]. The Activity in the assay on AG06848 cell line is 40. Moreover, the Ki in assay [2] worked out at 11.9 nM.

For `CC(C)[C@H]1C(=O)N[C@H](CO)Cc2cc(NC(=O)/C=C/C=C/c3ccccc3)ccc2N1C`, the Activity in the assay with AG06848 cell line came to 20. The inhibition constant Ki in [2] was found to be 15.8 nM.

Regarding `CC(C)[C@H]1C(=O)N[C@H](CO)Cc2cc(NC(=O)CCCCc3cc(C(F)(F)F)cc(C(F)(F)F)c3)ccc2N1C`, the Activity with AG06848 cell line stood at 0. In [2], the Ki amounted to 7.8 nM.

With `CC(C)[C@H]1C(=O)N[C@H](CO)Cc2cc(NC(=O)CCCCc3ccccc3)ccc2N1C`, in the assay on AG06848 cell line, the Activity is given as 30. In addition, the Ki in [2] stood at 34.2 nM.

As to `CCCCCC(=O)Nc1ccc2c(c1)C[C@@H](CO)NC(=O)[C@H](C(C)C)N2C`, the Activity in the assay with AG06848 cell line is recorded as 30.

On to `C/C=C/C=C/C(=O)Nc1ccc2c(c1)C[C@@H](CO)NC(=O)[C@H](C(C)C)N2C`, for which, in the assay with AG06848 cell line, the Activity is given as 10. For the same compound, in assay [2], the Ki was determined as 1970 nM.

As for `CCCCCCCCC#Cc1ccc2c(c1)C[C@@H](CO)NC(=O)[C@H](C(C)C)N2C`, the Activity in the assay with AG06848 cell line turned out to be 0.
